Data: ChEMBL document CHEMBL2010721, “Growth inhibition of Mycobacterium smegmatis by prodrugs of deoxyxylulose phosphate reducto-isomerase inhibitors, promising anti-mycobacterial agents” (Eur J Med Chem, 2012)
In brackets after ≈: the same amount, converted by molar mass. Activity calls are given as the source filed them. The calls are words filed in the database; no cut-off is given here.

Key:
Escherichia coli [1] = assay: Antimycobacterial activity against Escherichia coli at 400 nmol/disc after 24 hrs by paper disc diffusion method; assay type: functional, organism-based
[2] = tested on: Mycolicibacterium smegmatis; assay: Antimycobacterial activity against Mycobacterium smegmatis at 400 nmol/disc after 24 hrs by paper disc diffusion method; assay type: functional
In short: (§1)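 M. smegmatis (grown at 37 °C) was spread from a tenfold-diluted overnight culture on agar plates containing yeast extract, malt extract, CaCO₃ and glucose. Compounds were dissolved at 100 mM in DMSO or water, and 4 µL was put on each 6 mm disc. Isoniazid was dissolved at 7.5 mM, and 2 µL was put on each disc. Inhibition zones were read after 24 h at 37 °C.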

[3] = tested on: Mycobacterium tuberculosis; assay: Antimycobacterial activity against Mycobacterium tuberculosis; assay type: functional
[4] = molecular target: T1, 1-deoxy-D-xylulose 5-phosphate reductoisomerase (Mycobacterium smegmatis (strain ATCC 700084 / mc(2)155)) (UniProt A0QVH7); assay: Inhibition of Mycobacterium smegmatis DSM 43756 ATCC 19420 N-terminal his-tagged DXR expressed in XL1-blue Escherichia coli using NADPH and DXP as substrate at 1 uM […]; settings: Mycolicibacterium smegmatis
T1 sequence (whole entry): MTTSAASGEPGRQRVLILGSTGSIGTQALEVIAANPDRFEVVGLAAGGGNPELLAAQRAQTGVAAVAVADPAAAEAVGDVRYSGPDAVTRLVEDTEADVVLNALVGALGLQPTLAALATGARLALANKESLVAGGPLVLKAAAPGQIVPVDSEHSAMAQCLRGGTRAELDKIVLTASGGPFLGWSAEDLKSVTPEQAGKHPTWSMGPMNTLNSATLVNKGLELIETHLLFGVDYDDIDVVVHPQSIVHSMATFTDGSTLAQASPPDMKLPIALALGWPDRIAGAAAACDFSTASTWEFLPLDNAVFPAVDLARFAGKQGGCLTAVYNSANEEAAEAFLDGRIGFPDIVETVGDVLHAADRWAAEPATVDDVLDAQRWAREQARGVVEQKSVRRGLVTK

Escherichia coli [5] = assay: Inhibition of Escherichia coli DXR at 1 uM
[6] = molecular target: T2, 1-deoxy-D-xylulose 5-phosphate reductoisomerase (Mycobacterium smegmatis (strain ATCC 700084 / mc(2)155), UniProt A0QVH7); assay: Inhibition of Mycobacterium smegmatis DSM 43756 ATCC 19420 N-terminal his-tagged DXR expressed in XL1-blue Escherichia coli using NADPH and DXP as substrate preincubated for 2 mins […]; design: species or system Mycolicibacterium smegmatis
T2 sequence (A0QVH7 whole entry): T1 sequence (whole entry)
In short: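 N-terminal His-tagged M. smegmatis DXR, Ni²⁺-purified and kept in glycerol/NaCl buffer. Assay at 37 °C in 50 mM Tris/HCl pH 7.5 with 3 mM MgCl₂, 2 mM DTT, 0.15 mM NADPH and 0.5 mM DXP. Enzyme and inhibitor were preincubated 2 min with NADPH, then DXP started the reaction. Initial rates were read as A340 decrease. Inhibitor range was 0.1–0.6 or 0.2–2 µM. IC50 came from residual activity vs log concentration, mean of two determinations.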

[7] = tested on: Mycolicibacterium smegmatis; assay: Antimycobacterial activity against Mycobacterium smegmatis; assay type: functional
[8] = tested on: Mycolicibacterium smegmatis; assay: Antimycobacterial activity against Mycobacterium smegmatis assessed as viability at 250 uM after 15 mins by resazurin test; assay type: functional, organism-based
In short: (§2)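 A fresh M. smegmatis preculture was adjusted to McFarland 0.5. Then 0.2 mL went into 1.8 mL medium with inhibitor (final isoniazid 10–40 µM; other compound 250–1000 µM), shaken 24 h at 37 °C. Of this, 50 µL was added to 150 µL fresh medium, in duplicate, plus 0.01% resazurin. Plates were kept at 37 °C, and the blue-to-pink change was followed by eye for 12 h, with growth and sterile controls.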

[9] = tested on: Mycolicibacterium smegmatis; assay: Antimycobacterial activity against Mycobacterium smegmatis assessed as viability at 500 uM after 5 hrs by resazurin test; assay type: functional, organism-based; in short: as §2
[10] = tested on: Mycolicibacterium smegmatis; assay: Antimycobacterial activity against Mycobacterium smegmatis assessed as viability at 20 uM after 5 to 12 hrs by resazurin test; assay type: functional, organism-based; in short: as §2
[11] = tested on: Mycolicibacterium smegmatis; assay: Antimycobacterial activity against Mycobacterium smegmatis at 15 nmol/disc after 24 hrs by paper disc diffusion method; assay type: functional; in short: as §1
[12] = tested on: Mycolicibacterium smegmatis; assay: Antimycobacterial activity against Mycobacterium smegmatis assessed as viability at 10 uM after 1 hr by resazurin test; assay type: functional, organism-based; in short: as §2
[13] = molecular target: T2, 1-deoxy-D-xylulose 5-phosphate reductoisomerase (Mycobacterium smegmatis (strain ATCC 700084 / mc(2)155), UniProt A0QVH7); assay: Inhibition of Mycobacterium smegmatis DXR; design: species or system Mycolicibacterium smegmatis
In short: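 His-tagged M. smegmatis DXR (N-terminal tag, expressed in E. coli, Ni2+ column purified) was pre-incubated with inhibitor and 0.15 mM NADPH for 2 min at 37 °C in 50 mM Tris/HCl pH 7.5, 3 mM MgCl2, 2 mM DTT. Reaction started with 0.5 mM DXP; initial rates from NADPH absorbance decrease at 340 nm. IC50 from residual activity versus log inhibitor concentration; mean of two independent determinations.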

Structure (SMILES)	growth inhibition (GI) (Escherichia coli [1])	growth inhibition (GI) [2]	IC50 [6] [nM]	further results
CCCC(=O)OCOP(=O)(CCCC(=O)NO)OCOC(=O)CCC	inactive	inactive	–	–
O=C(CCCP(=O)(OCOC(=O)c1ccccc1)OCOC(=O)c1ccccc1)NO	inactive	inactive	–	–
CN(O)C(=O)CCCP(=O)(OCOC(=O)C(C)(C)C)OCOC(=O)C(C)(C)C	inactive	–	–	diameter of the inhibition zone (DIZ) [2]: 15 mm; MIC [3]: 50 µg/mL (≈ 118 µM)
CCCC(=O)OCOP(=O)(CCCN(O)C(C)=O)OCOC(=O)CCC	inactive	inactive	–	inhibition [4]: inactive; inhibition (Escherichia coli [5]): inactive
CC(C)(C)C(=O)OCOP(=O)(CCCC(=O)NO)OCOC(=O)C(C)(C)C	inactive	inactive	–	–
O=C(CCCP(=O)(O)O)NO	–	inactive	1480	–
CCCC(=O)OCOP(=O)(CCCC(=O)N(C)O)OCOC(=O)CCC	inactive	–	–	MIC [7]: 250 µM (≈ 99.3 µg/mL); growth inhibition (GI) [8]: inactive; inhibition [4]: inactive; growth inhibition (GI) [9]: Active; diameter of the inhibition zone (DIZ) [2]: 23 mm; inhibition (Escherichia coli [5]): inactive
CN(O)C(=O)CCCP(=O)(O)O	–	inactive	410	–
CN(O)C(=O)CCCP(=O)(OCOC(=O)c1ccccc1)OCOC(=O)c1ccccc1	inactive	–	–	diameter of the inhibition zone (DIZ) [2]: 11 mm; MIC [3]: 25 µg/mL (≈ 53.7 µM)
NNC(=O)c1ccncc1 [ISONIAZID]	–	–	–	MIC [7]: 10 µM (≈ 1.37 µg/mL); growth inhibition (GI) [10]: inactive; diameter of the inhibition zone (DIZ) [11]: 29 mm; growth inhibition (GI) [12]: inactive; MIC [3]: 7 µg/mL (≈ 51 µM)
CC(=O)N(O)CCCP(=O)(O)O [FR-900098]	–	inactive	320	–
CCCC(=O)OCOP(=O)(CCCN(O)C=O)OCOC(=O)CCC	inactive	inactive	–	–
O=CN(O)CCCP(=O)(O)O [FOSMIDOMYCIN]	–	inactive	510	IC50 [13]: 80 nM
